From PubChem
RAD52 inh: inhibitors of human RAD52 DNA annealing; recombinant RAD52 DNA annealing, FRET fluorescence; inhibition, % at 18.7 µM; actives 0.46% (n = 360,000);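 active means every replicate showing at least 50% inhibition; inconclusive means mean inhibition at least 50% but not in every replicate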
Target sequence (P43351 whole entry, looked up): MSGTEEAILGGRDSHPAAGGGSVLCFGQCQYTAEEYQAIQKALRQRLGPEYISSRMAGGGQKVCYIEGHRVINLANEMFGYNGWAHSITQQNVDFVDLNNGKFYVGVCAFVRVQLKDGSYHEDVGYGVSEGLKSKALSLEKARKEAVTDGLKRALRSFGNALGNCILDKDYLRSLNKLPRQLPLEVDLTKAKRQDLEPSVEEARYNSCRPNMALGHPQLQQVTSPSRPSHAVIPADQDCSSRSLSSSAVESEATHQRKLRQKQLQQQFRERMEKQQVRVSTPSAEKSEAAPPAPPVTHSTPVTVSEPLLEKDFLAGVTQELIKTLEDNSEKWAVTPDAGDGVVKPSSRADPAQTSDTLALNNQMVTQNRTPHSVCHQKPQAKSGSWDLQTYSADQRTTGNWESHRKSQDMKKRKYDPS
FN deposition inh: fibronectin deposition inhibition; AH1F fibroblasts, Alexa488-fibronectin deposition fluorescence, overnight; inhibition, % at 12.6 µM; actives 0.086% (n = 350,000); AID 743247;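 active means mean inhibition across replicates of 30% or more, regardless of how many single replicates reach that level; inconclusive means mean under 30% yet at least half of replicates reach 30%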;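 further: positive control wells lacked labelled fibronectin entirely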
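Assay system: AH1F fibroblasts / Quantity: 10000 cells per well / Medium: DMEM plus 2% serum, read in PBS / Reagent: labelled fibronectin 24 nM / Dosing: single dose, pinned / Times: 1 h cell attachment, overnight exposure to compound and label / Signal: fluorescence, ex 485 nm, em 525 nm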
PAX8 reporter: PAX8 transcriptional activity inhibition; RMG-I TPO-luciferase reporter, SteadyGlo, 24 h; inhibition, % at 12.6 µM; actives 1.2% (n = 360,000); AID 652154;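 active means mean replicate inhibition at least 60% with every replicate also reaching 60%; inconclusive means only one of the two criteria is met; inactive means mean below 60% and not all replicates reaching 60%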;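 further: luciferase light reporting Pax8 driven TPO promoter activity; plate controls were median of neutral control wells for no effect and mitoxantrone controls for full effect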
RAD54 inh: blocks human RAD54 Holliday junction branch migration; FAM/BHQ fluorescence; inhibition, % at 10.4 µM; actives 0.14% (n = 360,000);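 active means mean normalized replicate activity at least 40 and at least half of replicates scoring 40 or more; inconclusive means only one of the two criteria met; inactive means mean below 40 and under half of replicates reaching 40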;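 further: 0% = median of neutral control wells and 100% = median of positive control wells; inhibitors cause a drop in the FAM fluorescence signal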
RAD52 DNA ctr: DNA binding artifact in RAD52 counter-screen. shares compounds with RAD52 inh. Salmon sperm DNA/acridine orange FP displacement. AC50, µM. actives 8% (n = 1,000);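 active means fitted half-maximal concentration for signal loss at or below twice the highest dose tested, in every separate run, actives reach about 64 µM in these data; inconclusive means runs disagree, or flat partial signal loss, or poor fit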
* = called active by the depositor. Shown are actives, neighbours in structure and some others; about 1.3% of the full set was active somewhere.

For C[C@H](CO)N1C[C@H](C)[C@@H](CN(C)C(=O)CC2CC2)Oc2cc(C3=CCCCC3)ccc2S1(=O)=O the results were RAD52 inh 12.9, FN deposition inh 6.2 and RAD54 inh -3.3.
`Nc1ccc(Nc2ccncc2)cc1` gave RAD52 inh 69.5*, FN deposition inh 12.1, PAX8 reporter -8.0, RAD54 inh 30.5 and RAD52 DNA ctr inactive.
For COc1ccc2c3c([nH]c2c1)[C@@H](CO)N(C(=O)Nc1cccc(F)c1)CC31CN(S(=O)(=O)c2cccc(C)c2)C1 the results were RAD52 inh -25.6.
`COc1ccc(-c2csc(N(CCCN(C)C)C(=O)c3ccc(Br)cc3)n2)cc1` gave RAD52 inh 58.1*, FN deposition inh 7.4, PAX8 reporter 19.0, RAD54 inh 17.4 and RAD52 DNA ctr inactive.
For CN1CCN(C2Cc3ccccc3Sc3ccc(Cl)cc32)CC1 (centres undefined) the results were RAD52 inh 53.9*, FN deposition inh 1.0, PAX8 reporter -7.1, RAD54 inh 12.5 and RAD52 DNA ctr inactive.
`CCN(CC)CCN(C(=O)C1=COCCO1)c1nc2ccc(C)cc2s1` gave RAD52 inh 18.5, FN deposition inh 2.6, PAX8 reporter -18.6 and RAD54 inh 13.7.
`CC1(C)CC(N2CCOCC2)=CC(=[N+]2CCOCC2)C1` gave RAD52 inh 0.4, FN deposition inh -0.5, PAX8 reporter -3.3 and RAD54 inh -4.6.
Screening COc1cc2c(cc1NC(=O)COc1ccccc1OC)oc1ccccc12 returned FN deposition inh -3.3 and RAD54 inh -14.2.
For N=C(N)c1ccc(N=Nc2c(O)ccc3c2[nH]c2ccccc23)cc1 the results were RAD52 inh 102.4*, FN deposition inh 2.8, PAX8 reporter 26.3 and RAD52 DNA ctr inactive.
CC(=O)N(CCN(C)C)c1nc2cc3c(cc2s1)OCCO3 was read as RAD52 inh 55.3*, FN deposition inh 7.2, PAX8 reporter -14.0, RAD54 inh 38.3 and RAD52 DNA ctr inactive.
`CCN(c1cccc(C)c1)S(=O)(=O)c1cc2c3c(c1)CCN3C(=O)CC2` gave RAD52 inh -14.6 and FN deposition inh 5.0.
`COCCNc1nc(SC)nc2sc3c(c12)CCN(C)C3` gave RAD52 inh 10.0, FN deposition inh 5.4, PAX8 reporter 3.6 and RAD54 inh 9.9.
Screening Cc1[nH]n(-c2ccccc2)c(=O)c1/C=C1/C=c2ccccc2=N1 returned RAD52 inh -23.2, FN deposition inh 7.2 and PAX8 reporter 19.5.
`COc1ccc(NC(=O)Nc2ccc3c(c2)CC(=O)N([C@H](C)CO)C[C@@H](C)[C@H](CN(C)CC2CC2)O3)cc1` gave RAD52 inh 5.9 and RAD54 inh 4.1.
For COc1ccc(-c2csc(N(CCCN(C)C)C(=O)c3ccc(C)cc3)n2)cc1 the results were RAD52 inh 53.6*, FN deposition inh 14.7, PAX8 reporter 10.6, RAD54 inh 16.9 and RAD52 DNA ctr inactive.
Screening OCCN1CCN(CC/C=C2/c3ccccc3Sc3ccc(C(F)(F)F)cc32)CC1 returned RAD52 inh 58.5*, FN deposition inh 3.2, PAX8 reporter 7.4, RAD54 inh 8.2 and RAD52 DNA ctr inactive.
Screening Cc1cc(C)c(C#N)c(SCCN2CCOCC2)n1 returned RAD52 inh -2.3, FN deposition inh 0.4 and PAX8 reporter 24.5.
CNC[C@@H]1Oc2ccc(NC(=O)Nc3ccc(C(F)(F)F)cc3)cc2C(=O)N([C@@H](C)CO)C[C@H]1C was read as RAD52 inh 4.9, PAX8 reporter -1.0 and RAD54 inh 5.8.
`CCCc1nnc(SCC(=O)Nc2nnc(CC)s2)n1CC1CCCO1` (centres undefined) gave RAD52 inh -0.9, FN deposition inh -3.4, PAX8 reporter 10.4 and RAD54 inh 3.2.
CCOC(=O)c1c(-c2ccccc2)oc2ccc(OCC(O)CNCCN(C)C)cc12 (centres undefined) was read as RAD52 inh 83.0*, FN deposition inh 8.4, PAX8 reporter 36.0, RAD54 inh 38.4 and RAD52 DNA ctr inactive.
CN1CCC(N(C)C(=O)/C=C/c2cn(-c3ccccc3)nc2-c2cccs2)CC1 was read as RAD52 inh 71.0*, PAX8 reporter 22.3 and RAD52 DNA ctr inactive.
